The source made the active and inactive calls. The rule behind the calls is not given here.
How the values were obtained:
Enterovirus A71 [1] = assay: Antiviral activity against 0.001 PFU/cell EV71 infected in human RD cells assessed as inhibition of viral plaque formation at 0.1 uM after 16 hrs by plaque formation assay; assay type: functional; parameters: scale not given: the % may be the effect or the level left
In short: (§1)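 Virus yield assay: RD cells (6 × 10^5/well) infected with EV71 TW/2231/98 at the stated MOI for 1 h at room temperature, washed twice, then kept in 2% FBS medium with compound (0–2.5 μM) at 35°C. At 16 h p.i., supernatant and debris pooled and titrated by plaque assay in RD cells (0.3% agarose overlay, 4 days at 35°C, crystal violet, PFU/ml).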

Enterovirus A71 [2] = assay: Antiviral activity against 0.001 MOI EV71 infected in human RD cells assessed as inhibition of viral plaque formation 16 hrs by plaque formation assay; assay type: functional, organism-based; conditions: Enterovirus A; in short: as §1
Enterovirus A71 [3] = assay: Antiviral activity against 1 MOI EV71 infected in human RD cells assessed as inhibition of viral plaque formation 16 hrs by plaque formation assay; assay type: functional, organism-based; conditions: Enterovirus A; in short: as §1
[4] = Cytotoxicity against human RD cells after 16 hrs by MTS-based assay; assay type: cell-based
[5] = Selectivity index, ratio of CC50 for human RD cells to EC50 for 1 MOI EV71 infected in human RD cells
Enterovirus A71 [6] = assay: Antiviral activity against 0.001 PFU/cell EV71 TW/2231/98 infected in human RD cells assessed as inhibition of viral plaque formation after 16 hrs by plaque formation assay; assay type: functional, organism-based; conditions: Enterovirus A, TW/2231/98, RD; in short: as §1
Enterovirus A71 [7] = assay: Antiviral activity against 0.001 PFU/cell EV71 TW/2231/98 infected in human RD cells assessed as inhibition of viral plaque formation after 5 passages by plaque formation assay; assay type: functional, organism-based; conditions: Enterovirus A, TW/2231/98, RD
Enterovirus A71 [8] = assay: Antiviral activity against 0.001 PFU/cell EV71 TW/2231/98 infected in human RD cells assessed as inhibition of viral plaque formation after 10 passages by plaque formation assay; assay type: functional, organism-based; conditions: Enterovirus A, TW/2231/98, RD
Enterovirus A71 [9] = assay: Antiviral activity against 0.001 PFU/cell EV71 TW/2231/98 infected in human RD cells assessed as inhibition of viral plaque formation after 14 passages by plaque formation assay; assay type: functional, organism-based; conditions: Enterovirus A, TW/2231/98, RD
Enterovirus A71 [10] = assay: Antiviral activity against EV71 infected in human RD cells assessed as inhibition of viral plaque formation 16 hrs by plaque formation assay; assay type: functional, organism-based; conditions: Enterovirus A
Enterovirus A71 [11] = assay: Antiviral activity against EV71 harboring 2C […] T256A mutant gene infected in human RD cells assessed as inhibition of viral plaque formation 16 hrs by plaque formation assay; assay type: functional, organism-based; conditions: Enterovirus A
Enterovirus A71 [12] = assay: Antiviral activity against EV71 harboring 3D […] R163K mutant gene infected in human RD cells assessed as inhibition of viral plaque formation 16 hrs by plaque formation assay; assay type: functional, organism-based; conditions: Enterovirus A
Enterovirus A71 [13] = assay: Antiviral activity against EV71 harboring 3D […] R163K/S264L mutant gene infected in human RD cells assessed as inhibition of viral plaque formation 16 hrs by plaque formation assay; assay type: functional, organism-based; conditions: Enterovirus A
Enterovirus A71 [14] = assay: Antiviral activity against EV71 harboring VP1 […] V192M mutant gene infected in human RD cells assessed as inhibition of viral plaque formation 16 hrs by plaque formation assay; assay type: functional, organism-based
Enterovirus A71 [15] = assay: Antiviral activity against 1 MOI EV71 infected in human RD cells assessed as inhibition of viral progeny production at 1 uM treated 2 hrs postinfection measured after 16 hrs; assay type: functional; conditions: Enterovirus A
Enterovirus A71 [16] = assay: Antiviral activity against 1 MOI EV71 infected in human RD cells assessed as viral progeny production at 1 uM treated 4 hrs postadsorption measured after 16 hrs; assay type: functional
Enterovirus A71 [17] = assay: Antiviral activity against 1 MOI EV71 infected in human RD cells assessed as inhibition of viral progeny production at 1 uM treated 4 hrs postadsorption measured after 16 hrs; assay type: functional, organism-based
Enterovirus A71 [18] = assay: Antiviral activity against 1 MOI EV71 infected in human RD cells assessed as inhibition of viral RNA production at 2 uM after 6 to 14 hrs by real-time RT-PCR analysis; assay type: functional; conditions: Enterovirus A
In short: (§2)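 RD cells infected with EV71 at MOI 1 PFU/cell for 1 h at room temperature, washed, then kept in medium with 2 μM compound at 35°C. Intracellular RNA extracted at intervals p.i. Viral RNA quantified by TaqMan real-time RT-PCR, or by slot blot with DIG-labelled genome- and antigenome-specific RNA probes. Compared with DMSO at each time point.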

Enterovirus A71 [19] = assay: Antiviral activity against 1 MOI EV71 infected in human RD cells assessed as inhibition of viral RNA production at 2 uM after 6 to 14 hrs by slot blot analysis; assay type: functional, organism-based; in short: as §2
Enterovirus A71 [20] = assay: Antiviral activity against 1 MOI EV71 infected in human RD cells assessed as inhibition of IRES-mediated viral RNA translation at 2 uM after 6 to 14 hrs by luciferase reporter gene assay; assay type: functional, organism-based
Enterovirus A71 [21] = assay: Inhibition of EV71 recombinant 3D polymerase expressed in Escherichia coli BL21 (DE3) by polymerase elongation assay
In short: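 His-tagged EV71 3D polymerase made in E. coli BL21(DE3) (50 μM IPTG, 25°C, 4 h) and purified on a nickel column. Assay used 1 μM enzyme in 50 mM HEPES pH 7.5, 5 mM MgCl2, 60 μM ZnCl2, 10 mM 2-mercaptoethanol, 5 μM UTP plus [α-32P]UTP, and dT15/poly(rA)300 primer/template. Run 10 min at 30°C, stopped with EDTA, product captured on DE81 filters and counted by scintillation.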

[22] = system: Polymerase 3D (Human enterovirus 71 STH/MCN/2006), B2G369 [R163K]; assay: Inhibition of EV71 recombinant 3D polymerase R163K mutant expressed in Escherichia coli BL21 (DE3) assessed as enzyme activity at 250 to 500 uM by polymerase elongation assay; parameters: scale not given: the % may be the effect or the level left; conditions: Enterovirus A71
Enterovirus A71 [23] = assay: Inhibition of EV71 recombinant 3D polymerase expressed in Escherichia coli BL21 (DE3) assessed as inhibition of Vpg-pU(pU) synthesis at 250 to 500 uM by gel electrophoresis
In short: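 VPg uridylylation: 1 μM recombinant EV71 3D with 2 μg synthetic VPg, 0.5 μg poly(rA)300, 10 μM UTP plus 0.04 μM [α-32P]UTP, in 50 mM HEPES pH 7.5 with 2.5 mM Mn(OAc)2 and 8% glycerol. Incubated 60 min at 33°C. Products resolved on 13.5% Tricine SDS-PAGE and detected by autoradiography.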

Enterovirus A71 [24] = assay: Antiviral activity EV71 BrCr infected in human RD cells assessed as protection against virus-induced cytopathogenicity; assay type: functional, organism-based; conditions: Enterovirus A
In short: (§3)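 CPE neutralization test: cells seeded at 3 × 10^4/well and grown 24 h at 37°C, infected at MOI 0.005 PFU/cell. After adsorption, medium with 2% FBS and compound (twofold dilutions from 25 μM) or 0.5% DMSO added. Incubated 64 h at 35°C, then formaldehyde-fixed and crystal violet-stained, read at OD570. Triplicate, repeated at least twice. EC50 interpolated between bracketing dilutions.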

Enterovirus A71 [25] = assay: Antiviral activity EV71 1743 infected in human RD cells assessed as protection against virus-induced cytopathogenicity; assay type: functional, organism-based; conditions: Enterovirus A, 1743, RD; in short: as §3
Enterovirus A71 [26] = assay: Antiviral activity EV71 2231 infected in human RD cells assessed as protection against virus-induced cytopathogenicity; assay type: functional, organism-based; conditions: Enterovirus A, 2231, RD; in short: as §3
Enterovirus A71 [27] = assay: Antiviral activity EV71 4643 infected in human RD cells assessed as protection against virus-induced cytopathogenicity; assay type: functional, organism-based; conditions: Enterovirus A, 4643, RD; in short: as §3
Coxsackievirus A9 = assay: Antiviral activity against Coxsackievirus A9 infected in human RD cells assessed as protection against virus-induced cytopathogenicity; assay type: functional, organism-based; conditions: Enterovirus B; in short: as §3
[28] = Antiviral activity against Coxsackievirus A10 infected in human RD cells assessed as protection against virus-induced cytopathogenicity; assay type: functional, cell-based; conditions: Enterovirus A; in short: as §3
Coxsackievirus A16 = assay: Antiviral activity against Coxsackievirus A16 infected in human RD cells assessed as protection against virus-induced cytopathogenicity; assay type: functional, cell-based; conditions: Enterovirus A; in short: as §3
Coxsackievirus A24 = assay: Antiviral activity against Coxsackievirus A24 infected in human RD cells assessed as protection against virus-induced cytopathogenicity; assay type: functional, organism-based; conditions: Enterovirus C; in short: as §3
Coxsackievirus B1 = assay: Antiviral activity against Coxsackievirus B1 infected in human RD cells assessed as protection against virus-induced cytopathogenicity; assay type: functional, organism-based; conditions: Enterovirus B; in short: as §3
Coxsackievirus B2 = assay: Antiviral activity against Coxsackievirus B2 infected in human RD cells assessed as protection against virus-induced cytopathogenicity; assay type: functional, organism-based; conditions: Enterovirus B; in short: as §3
Coxsackievirus B3 = assay: Antiviral activity against Coxsackievirus B3 infected in human RD cells assessed as protection against virus-induced cytopathogenicity; assay type: functional, organism-based; conditions: Enterovirus B; in short: as §3
Coxsackievirus B4 = assay: Antiviral activity against Coxsackievirus B4 infected in human RD cells assessed as protection against virus-induced cytopathogenicity; assay type: functional, organism-based; conditions: Enterovirus B; in short: as §3
Coxsackievirus B5 = assay: Antiviral activity against Coxsackievirus B5 infected in human RD cells assessed as protection against virus-induced cytopathogenicity; assay type: functional, organism-based; conditions: Enterovirus B; in short: as §3
Coxsackievirus B6 = assay: Antiviral activity against Coxsackievirus B6 infected in human RD cells assessed as protection against virus-induced cytopathogenicity; assay type: functional, organism-based; conditions: Enterovirus B; in short: as §3
Echovirus E9 = assay: Antiviral activity against Echovirus 9 infected in human RD cells assessed as protection against virus-induced cytopathogenicity; assay type: functional, organism-based; conditions: Enterovirus B; in short: as §3
rhinovirus A2 = assay: Antiviral activity against HRV2 infected in human RD cells assessed as protection against virus-induced cytopathogenicity; assay type: functional, organism-based; conditions: Rhinovirus A; in short: as §3
Influenza A virus = assay: Antiviral activity against Influenza A virus (A/WSN/1933(H1N1)) infected in human RD cells assessed as protection against virus-induced cytopathogenicity; assay type: functional, organism-based; in short: as §3
Influenza B virus = assay: Antiviral activity against influenza B virus infected in human RD cells assessed as protection against virus-induced cytopathogenicity; assay type: functional, organism-based; in short: as §3
Human alphaherpesvirus 1 = assay: Antiviral activity against HSV1 infected in human RD cells assessed as protection against virus-induced cytopathogenicity; assay type: functional, organism-based; conditions: Human alphaherpesvirus 1, RD
Human alphaherpesvirus 2 = assay: Antiviral activity against HSV2 infected in human RD cells assessed as protection against virus-induced cytopathogenicity; assay type: functional, organism-based; conditions: Human alphaherpesvirus 2, RD

## Cc1ccsc1C(c1ccccc1Br)N1CCN(c2ncnc3c2cnn3-c2ccccc2)CC1 (stereo not drawn)
Enterovirus A71 [1]
  Activity: 95%
Enterovirus A71 [2]
  EC50: 0.023 µM
Enterovirus A71 [3]
  EC50: 0.16 µM
[4]
  CC50 at 16 h: 100 µM
[5]
  Ratio CC50/EC50: 625
Enterovirus A71 [6]
  EC50: 0.74 µM
Enterovirus A71 [7]
  EC50: 0.25 µM
Enterovirus A71 [8]
  EC50: > 25 µM
Enterovirus A71 [9]
  EC50: > 25 µM
Enterovirus A71 [10]
  EC50: 0.308 µM
Enterovirus A71 [11]
  EC50: 0.279 µM
Enterovirus A71 [12]
  EC50: > 25 µM
Enterovirus A71 [13]
  EC50: > 25 µM
Enterovirus A71 [14]
  EC50: 0.24 µM
Enterovirus A71 [15]
  inhibition at 1 µM: 79%
Enterovirus A71 [16]
  Activity: 76%
Enterovirus A71 [17]
  inhibition: inactive
Enterovirus A71 [18]
  inhibition at 2 µM: 87%
Enterovirus A71 [19]
  inhibition: Active
Enterovirus A71 [20]
  inhibition: inactive
Enterovirus A71 [21]
  inhibition: Dose-dependent effect
[22]
  Activity: 28%
Enterovirus A71 [23]
  inhibition: inactive
Enterovirus A71 [24]
  EC50: 0.15 µM
Enterovirus A71 [25]
  EC50: 0.44 µM
Enterovirus A71 [26]
  EC50: 0.98 µM
Enterovirus A71 [27]
  EC50: 0.13 µM
Coxsackievirus A9
  EC50: 0.99 µM
[28]
  EC50: 1.06 µM
Coxsackievirus A16
  EC50: 0.08 µM
Coxsackievirus A24
  EC50: 0.08 µM
Coxsackievirus B1
  EC50: 0.24 µM
Coxsackievirus B2
  EC50: 0.07 µM
Coxsackievirus B3
  EC50: 0.26 µM
Coxsackievirus B4
  EC50: 0.23 µM
Coxsackievirus B5
  EC50: 0.13 µM
Coxsackievirus B6
  EC50: 0.33 µM
Echovirus E9
  EC50: 1.22 µM
Rhinovirus A2
  EC50: 1.69 µM
Influenza A virus
  EC50: 5.98 µM
Influenza B virus
  EC50: 5.9 µM
Human alphaherpesvirus 1
  EC50: > 25 µM
Human alphaherpesvirus 2
  EC50: > 25 µM

Reference: ChEMBL document CHEMBL1649506, “Novel antiviral agent DTriP-22 targets RNA-dependent RNA polymerase of enterovirus 71” (Antimicrob Agents Chemother, 2009)
